Reference: ChEMBL document CHEMBL1143019, “Hybrid molecules of estrone: new compounds with potential antibacterial, antifungal, and antiproliferative activities” (2007)
≈ marks a conversion by molar mass, not a printed value.

Tests used:
K562 = experiment: Antiproliferative activity against human K562 cells after 72 hrs; format: functional; conditions: K562, 72 h
How it was run: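 About 10,000 suspension cells per well in RPMI 1640 with 10% heat-inactivated FBS and penicillin/streptomycin, without HEPES. Exposed to 10 concentrations for 72 h at 37 °C in humidified 5% CO₂. Wells diluted 1:50 in CASYTON and counted electronically, each result the mean of three successive counts. GI50 is where the concentration–response curve crosses 50% of control cell count.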

Pichia kudriavzevii [1] = experiment: Antifungal activity against Candida krusei E28 after 48 hrs; format: functional
How it was run: (§1)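 Modified NCCLS M27-A broth microdilution with clinical isolates subcultured on Sabouraud dextrose agar. Suspensions diluted 1:50 in RPMI 1640 to give a final inoculum of 0.5–2.5×10³ CFU/mL for yeasts or 0.5–5×10⁴ CFU/mL for molds. The RPMI had L-glutamine, no bicarbonate, and 0.165 M MOPS to pH 7.0. Twofold dilutions from 250 to 0.49. Plates held at 35 °C, humid, without agitation. MIC is the lowest concentration giving ≥80% inhibition versus drug-free control, read at 24 and 48 h.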

Lichtheimia corymbifera [2] = experiment: Antifungal activity against Absidia corymbifera 272 after 48 hrs; format: functional; how it was run: as §1
Trichophyton benhamiae [3] = experiment: Antifungal activity against Trichophyton mentagrophytes 445 after 120 hrs; format: functional, Arthroderma benhamiae
How it was run: (§2)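 Same modified M27-A microdilution with the mold inoculum of 0.5–5×10⁴ CFU/mL. Medium was RPMI 1640 with L-glutamine, no bicarbonate, and 0.165 M MOPS at pH 7.0. Twofold dilutions from 250 to 0.49. Incubated at 35 °C in a humid atmosphere.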

[4] = system: Mycobacterium tuberculosis; experiment: Antimicrobial activity against Mycobacterium tuberculosis My 331/88 after 21 days; format: functional; conditions: 504 h
Candida albicans [5] = experiment: Antifungal activity against Candida albicans ATCC 44859 after 48 hrs; format: functional; conditions: ATCC 44859, 48 h; how it was run: as §1
Nakaseomyces glabratus [6] = experiment: Antifungal activity against Candida glabrata 20/I after 24 hrs; format: functional; how it was run: as §1
Lichtheimia corymbifera [7] = experiment: Antifungal activity against Absidia corymbifera 272 after 24 hrs; format: functional; how it was run: as §1
Mycobacterium kansasii [8] = experiment: Antimicrobial activity against Mycobacterium kansasii My 235/80 after 14 days; format: functional; conditions: 336 h
How it was run: (§3)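 Run in Šula semisynthetic liquid medium containing bovine serum. Compounds added as DMSO solutions at final concentrations of […]. Each strain was also inoculated onto Löwenstein–Jensen medium to control inoculum sterility and growth.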

[9] = system: Mycobacterium tuberculosis; experiment: Antimicrobial activity against Mycobacterium tuberculosis My 331/88 after 14 days; format: functional; conditions: 336 h
L929 = experiment: Antiproliferative activity against mouse L929 cells after 72 hrs; format: functional; conditions: L929, 72 h
How it was run: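 About 10,000 adherent cells per well in RPMI 1640 with 10% heat-inactivated FBS and penicillin/streptomycin, without HEPES. Exposed to 10 concentrations for 72 h at 37 °C in humidified 5% CO₂. Monolayers fixed with glutaraldehyde, stained 15 min with 0.05% methylene blue, and eluted with 0.33 N HCl; OD read at 630 nm. GI50 derived from dose–response curves relative to control.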

Aspergillus fumigatus [10] = experiment: Antifungal activity against Aspergillus fumigatus 231 after 48 hrs; format: functional; how it was run: as §1
Mycobacterium kansasii [11] = experiment: Antimicrobial activity against Mycobacterium kansasii My 235/80 after 21 days; format: functional; conditions: 504 h; how it was run: as §3
Candida tropicalis [12] = experiment: Antifungal activity against Candida tropicalis 156 after 24 hrs; format: functional; how it was run: as §1
Pichia kudriavzevii [13] = experiment: Antifungal activity against Candida krusei E28 after 24 hrs; format: functional; how it was run: as §1
Candida tropicalis [14] = experiment: Antifungal activity against Candida tropicalis 156 after 48 hrs; format: functional; how it was run: as §1
Candida albicans [15] = experiment: Antifungal activity against Candida albicans ATCC 44859 after 24 hrs; format: functional; conditions: ATCC 44859, 24 h; how it was run: as §1
Trichosporon beigelii [16] = experiment: Antifungal activity against Trichosporon beigelii 1188 after 24 hrs; format: functional; how it was run: as §1
Nakaseomyces glabratus [17] = experiment: Antifungal activity against Candida glabrata 20/I after 48 hrs; format: functional; how it was run: as §1
HeLa = experiment: Cytotoxicity against human HeLa cells after 72 hrs; format: functional; conditions: for CC50: Homo sapiens, HeLa, 72 h
How it was run: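 About 10,000 cells per well in RPMI 1640 were preincubated 48 h without compound. The 10 test concentrations were then applied onto the monolayers and incubated 72 h at 37 °C in humidified 5% CO₂. Monolayers fixed with glutaraldehyde, stained with 0.05% methylene blue, and eluted with 0.33 N HCl; optical density measured at 630 nm.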

Trichosporon beigelii [18] = experiment: Antifungal activity against Trichosporon beigelii 1188 after 48 hrs; format: functional; how it was run: as §1
Aspergillus fumigatus [19] = experiment: Antifungal activity against Aspergillus fumigatus 231 after 24 hrs; format: functional; how it was run: as §1
Mycobacterium kansasii [20] = experiment: Antimicrobial activity against Mycobacterium kansasii My 6509/96 after 21 days; format: functional; conditions: 504 h; how it was run: as §3
Trichophyton benhamiae [21] = experiment: Antifungal activity against Trichophyton mentagrophytes 445 after 72 hrs; format: functional, Arthroderma benhamiae; how it was run: as §2
Mycobacterium kansasii [22] = experiment: Antimicrobial activity against Mycobacterium kansasii My 6509/96 after 14 days; format: functional; conditions: 336 h; how it was run: as §3
Mycobacterium kansasii [23] = experiment: Antimicrobial activity against Mycobacterium kansasii My 6509/96 after 7 days; format: functional; conditions: 168 h; how it was run: as §3
Mycobacterium avium = experiment: Antimicrobial activity against Mycobacterium avium My 330/88 after 14 days; format: functional; conditions: 336 h
Mycobacterium kansasii [24] = experiment: Antimicrobial activity against Mycobacterium kansasii My 235/80 after 7 days; format: functional; conditions: 168 h; how it was run: as §3

Row | SMILES | GI50 (K562) [µg/mL] | MIC (Pichia kudriavzevii [1]) [µM] | MIC (Lichtheimia corymbifera [2]) [µM] | MIC (Trichophyton benhamiae [3]) [µM] | MIC [4] [µM] | MIC (Candida albicans [5]) [µM] | MIC (Nakaseomyces glabratus [6]) [µM] | MIC (Lichtheimia corymbifera [7]) [µM] | MIC (Mycobacterium kansasii [8]) [µM] | GI50 (L929) [µg/mL] | MIC (Aspergillus fumigatus [10]) [µM] | MIC (Mycobacterium kansasii [11]) [µM] | MIC (Candida tropicalis [12]) [µM] | MIC (Pichia kudriavzevii [13]) [µM] | MIC (Candida tropicalis [14]) [µM] | MIC (Candida albicans [15]) [µM] | MIC (Trichosporon beigelii [16]) [µM] | MIC (Nakaseomyces glabratus [17]) [µM] | CC10 (HeLa) [µg/mL] | CC50 (HeLa) [µg/mL] | further results
1 | C[C@]12CC[C@@H]3c4ccc(OCCCCCCCSc5nnnn5-c5ccccc5)cc4CC[C@H]3[C@@H]1CCC2=O | > 50 | > 250 | > 250 | > 250 | > 500 | > 250 | > 250 | > 250 | > 500 | > 50 | > 250 | > 500 | > 250 | > 250 | > 250 | > 250 | > 250 | > 250 | 20.3 (≈ 37.3 µM) | > 50 | MIC [9]: > 500 µM; MIC (Trichosporon beigelii [18]): > 250 µM; MIC (Aspergillus fumigatus [19]): 250 µM (≈ 136 µg/mL); MIC (Mycobacterium kansasii [20]): > 500 µM; MIC (Trichophyton benhamiae [21]): > 250 µM
2 | Cc1ccc(-n2nnnc2SCc2ccccc2)cc1 | 24.3 (≈ 86.1 µM) | > 250 | > 250 | 62.5 (≈ 17.6 µg/mL) | 125 (≈ 35.3 µg/mL) | > 250 | > 250 | > 250 | 32 (≈ 9.04 µg/mL) | 12.5 (≈ 44.3 µM) | 250 (≈ 70.6 µg/mL) | 250 (≈ 70.6 µg/mL) | > 250 | > 250 | > 250 | > 250 | > 250 | > 250 | 4 (≈ 14.2 µM) | 19.7 (≈ 69.8 µM) | MIC [9]: 32 µM (≈ 9.04 µg/mL); MIC (Mycobacterium kansasii [22]): 32 µM (≈ 9.04 µg/mL); MIC (Mycobacterium kansasii [23]): 16 µM (≈ 4.52 µg/mL); MIC (Mycobacterium avium): 62.5 µM (≈ 17.6 µg/mL); MIC (Trichosporon beigelii [18]): > 250 µM; MIC (Mycobacterium kansasii [24]): 16 µM (≈ 4.52 µg/mL); MIC (Aspergillus fumigatus [19]): 62.5 µM (≈ 17.6 µg/mL); MIC (Mycobacterium kansasii [20]): 250 µM (≈ 70.6 µg/mL); MIC (Trichophyton benhamiae [21]): 31.3 µM (≈ 8.84 µg/mL)
3 | C[C@]12CC[C@@H]3c4ccc(OCCCCCCCSc5nnnn5-c5ccc(Cl)c(Cl)c5)cc4CC[C@H]3[C@@H]1CCC2=O | > 50 | > 250 | > 250 | > 250 | > 500 | > 250 | > 250 | > 250 | > 500 | > 50 | > 250 | > 500 | > 250 | > 250 | > 250 | > 250 | > 250 | > 250 | 50 (≈ 81.5 µM) | > 50 | MIC (Trichosporon beigelii [18]): > 250 µM; MIC (Aspergillus fumigatus [19]): 250 µM (≈ 153 µg/mL); MIC (Mycobacterium kansasii [20]): > 500 µM; MIC (Trichophyton benhamiae [21]): > 250 µM
